Experimental data from ChEMBL document CHEMBL1123312, “In the search for new anticancer drugs. 17. Linear and cyclic polyether analogues of N,N:N',N':N'',N''-tri-1,2-ethanediylphosphoric triamide and N,N:N',N':N'',N''-tri-1,2-ethanediylphosphorothioic triamide” (J Med Chem, 1986).
“And” between values parts separate entries of the source, which are not always exact repeats. Equal values may be shown once.

Tests used:
Mus musculus [1] = assay: Anticancer activity against P388 leukemia in CD2F1 male mice by 60 mg/kg/day.; assay type: functional
Method in brief: (§1)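 CD2F1 male mice, 19–22 g, in groups of six, inoculated ip with 10⁶ P388 cells on day 0. Dosed ip once daily for 9 days from day 1, in saline, or for linear polyethers in aqueous 2% Tween 80. Deaths and survivors were recorded to 30 days, some to 60. T/C is mean survival, treated vs tumour-bearing control. %ILS = [(T−C)/C]×100. Average day-5 weight change was taken as toxicity.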

Mus musculus [2] = assay: Compound was evaluated for the anticancer activity against P388 leukemia in CD2F1 male mice at a dose of 20 mg/kg/after 30 days; 0/6; assay type: functional
Mus musculus [3] = assay: Anticancer activity against P388 leukemia in CD2F1 male mice expressed as Average % weight change on day 5 as a measure of toxicity was reported at a dose of 20 mg/kg/day.; assay type: functional; method in brief: as §1
[4] = partition coefficient with the use of 1-octanol / water solvent system; assay type: physicochemical
Method in brief: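 4 mL of 10 mM aqueous compound was stirred vigorously with 2 mL 1-octanol for 5 min at 25 °C. The aqueous layer was analysed by ³¹P NMR, and signal intensity (peak height × width at half-height) gave concentrations in each phase. P = [octanol]/[water].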

Mus musculus [5] = assay: Percentage increase in life span when the compound was administered intraperitoneally at dose of 20 mg/Kg in P388 leukemia in CDF1 mice was determined; assay type: functional; settings: P388, ip; method in brief: as §1
Mus musculus [6] = assay: Compound was evaluated for the anticancer activity against P388 leukemia in CD2F1 male mice at a dose of 60 mg/kg/after 30 days; 0/6; assay type: functional; method in brief: as §1
Mus musculus [7] = assay: Anticancer activity against P388 leukemia in CD2F1 male mice expressed as Average % weight change on day 5 as a measure of toxicity was reported at a dose of 60 mg/kg/day.; assay type: functional; method in brief: as §1
Mus musculus [8] = assay: Percentage increase in life span when the compound was administered intraperitoneally at dose of 60 mg/Kg in P388 leukemia in CDF1 mice was determined; assay type: functional; settings: P388, ip; method in brief: as §1
Mus musculus [9] = assay: Compound was evaluated for the anticancer activity against P388 leukemia in CD2F1 male mice at a dose of 40 mg/kg/after 30 days; 0/6; assay type: functional
Mus musculus [10] = assay: Compound was evaluated for the anticancer activity against P388 leukemia in CD2F1 male mice at a dose of 90 mg/kg/day.; assay type: functional; method in brief: as §1
Mus musculus [11] = assay: Anticancer activity against P388 leukemia in CD2F1 male mice expressed as Average % weight change on day 5 as a measure of toxicity was reported at a dose of 40 mg/kg/day.; assay type: functional; method in brief: as §1
Mus musculus [12] = assay: Compound was evaluated for the anticancer activity against P388 leukemia in CD2F1 male mice at a dose of 90 mg/kg/after 60 days; 5/6; assay type: functional; method in brief: as §1
Mus musculus [13] = assay: Compound was evaluated for the anticancer activity against P388 leukemia in CD2F1 male mice at a dose of 125 mg/kg/after 30 days; 0/6; assay type: functional; method in brief: as §1
Mus musculus [14] = assay: Percentage increase in life span when the compound was administered intraperitoneally at dose of 10 mg/Kg in P388 leukemia in CDF1 mice was determined; assay type: functional; settings: P388, ip; method in brief: as §1
Mus musculus [15] = assay: Anticancer activity against P388 leukemia in CD2F1 male mice expressed as Average % weight change on day 5 as a measure of toxicity was reported at a dose of 90 mg/kg/day.; assay type: functional; method in brief: as §1
Mus musculus [16] = assay: Percentage increase in life span when the compound was administered intraperitoneally at dose of 90 mg/Kg in P388 leukemia in CDF1 mice was determined; assay type: functional; settings: P388, ip; method in brief: as §1
Mus musculus [17] = assay: Percentage increase in life span when the compound was administered intraperitoneally at dose of 5 mg/Kg in P388 leukemia in CDF1 mice was determined; assay type: functional; settings: P388, ip; method in brief: as §1
Mus musculus [18] = assay: Percentage increase in life span when the compound was administered intraperitoneally at dose of 125 mg/Kg in P388 leukemia in CDF1 mice was determined; assay type: functional; settings: P388, ip; method in brief: as §1
Mus musculus [19] = assay: Anticancer activity against P388 leukemia in CD2F1 male mice by 20 mg/kg/day.; assay type: functional; method in brief: as §1
Mus musculus [20] = assay: Anticancer activity against P388 leukemia in CD2F1 male mice expressed as Average % weight change on day 5 as a measure of toxicity was reported at a dose of 10 mg/kg/day.; assay type: functional; method in brief: as §1
Mus musculus [21] = assay: Compound was evaluated for the anticancer activity against P388 leukemia in CD2F1 male mice at a dose of 90 mg/kg/after 30 days; 6/6; assay type: functional; method in brief: as §1
Mus musculus [22] = assay: Compound was evaluated for the anticancer activity against P388 leukemia in CD2F1 male mice at a dose of 40 mg/kg/day.; assay type: functional; settings: at 40 mg/kg/day
Mus musculus [23] = assay: Compound was evaluated for the anticancer activity against P388 leukemia in CD2F1 male mice at a dose of 10 mg/kg/after 30 days; 0/6; assay type: functional; method in brief: as §1
Mus musculus [24] = assay: Anticancer activity against P388 leukemia in CD2F1 male mice expressed as Average % weight change on day 5 as a measure of toxicity was reported at a dose of 5 mg/kg/day.; assay type: functional; method in brief: as §1
Mus musculus [25] = assay: Anticancer activity against P388 leukemia in CD2F1 male mice expressed as Average % weight change on day 5 as a measure of toxicity was reported at a dose of 125 mg/kg/day.; assay type: functional; method in brief: as §1
Mus musculus [26] = assay: Percentage increase in life span when the compound was administered intraperitoneally at dose of 30 mg/Kg in P388 leukemia in CDF1 mice was determined; assay type: functional; settings: P388, ip; method in brief: as §1
Mus musculus [27] = assay: Compound was evaluated for the anticancer activity against P388 leukemia in CD2F1 male mice at a dose of 60 mg/kg/after 30 days; 3/6; assay type: functional; method in brief: as §1
Mus musculus [28] = assay: Compound was evaluated for the anticancer activity against P388 leukemia in CD2F1 male mice at a dose of 30 mg/kg/day.; assay type: functional; method in brief: as §1
Mus musculus [29] = assay: Compound was evaluated for the anticancer activity against P388 leukemia in CD2F1 male mice at a dose of 10 mg/kg/day.; assay type: functional; method in brief: as §1
Mus musculus [30] = assay: Percentage increase in life span when the compound was administered intraperitoneally at dose of 40 mg/Kg in P388 leukemia in CDF1 mice was determined; assay type: functional; settings: P388, ip; method in brief: as §1
Mus musculus [31] = assay: Compound was evaluated for the anticancer activity against P388 leukemia in CD2F1 male mice at a dose of 60 mg/kg/after 60 days; 1/6; assay type: functional; method in brief: as §1
Mus musculus [32] = assay: Anticancer activity against P388 leukemia in CD2F1 male mice expressed as Average % weight change on day 5 as a measure of toxicity was reported at a dose of 30 mg/kg/day.; assay type: functional; method in brief: as §1
Mus musculus [33] = assay: Compound was evaluated for the anticancer activity against P388 leukemia in CD2F1 male mice at a dose of 30 mg/kg/after 30 days; 0/6; assay type: functional; method in brief: as §1
Mus musculus [34] = assay: Compound was evaluated for the anticancer activity against P388 leukemia in CD2F1 male mice at a dose of 6 mg/kg/after 30 days; 0/6
Mus musculus [35] = assay: Percentage increase in life span when the compound was administered intraperitoneally at dose of 200 mg/Kg in P388 leukemia in CDF1 mice was determined; assay type: functional; settings: P388, ip
Method in brief: (§2)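 Positive-control arm of the NCI P388 protocol in CD2F1 male mice, groups of six, inoculated ip with 10⁶ cells on day 0. A single 200 mg/kg per day dose was given on day 1. Survival was followed to 30 days, with T/C and %ILS from mean survival times and day-5 average weight change as toxicity.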

Mus musculus [36] = assay: Compound was evaluated for the anticancer activity against P388 leukemia in CD2F1 male mice at a dose of 200 mg/kg/day.; assay type: functional; method in brief: as §2
Mus musculus [37] = assay: Anticancer activity against P388 leukemia in CD2F1 male mice. Number of survivors vs number of treated animals after 30 days were reported at a dose of 200 mg/kg/day; 0/6; assay type: functional; method in brief: as §2
Mus musculus [38] = assay: Anticancer activity against P388 leukemia in CD2F1 male mice expressed as Average % weight change on day 5 as a measure of toxicity was reported at a dose of 200 mg/kg/day.; assay type: functional; method in brief: as §2
Mus musculus [39] = assay: Anticancer activity against P388 leukemia in CD2F1 male mice expressed as Average % weight change on day 5 as a measure of toxicity was reported at a dose of 6 mg/kg/day.; assay type: functional; method in brief: as §1
Mus musculus [40] = assay: Compound was evaluated for the anticancer activity against P388 leukemia in CD2F1 male mice at a dose of 6 mg/kg/day.; assay type: functional; settings: at 6 mg/kg/day
Mus musculus [41] = assay: Percentage increase in life span when the compound was administered intraperitoneally at dose of 6 mg/Kg in P388 leukemia in CDF1 mice was determined; assay type: functional; settings: P388, ip; method in brief: as §1
Mus musculus [42] = assay: Compound was evaluated for the anticancer activity against P388 leukemia in CD2F1 male mice at a dose of 60 mg/kg/after 60 days; 0/6; assay type: functional; method in brief: as §1
Mus musculus [43] = assay: Compound was evaluated for the anticancer activity against P388 leukemia in CD2F1 male mice at a dose of 5 mg/kg/after 30 days; 1/6; assay type: functional

For `S=P(N1CCOCCOCCOCCOCC1)(N1CC1)N1CC1`, the T/C (Mus musculus [1]) was 180% and 80%, the Survivors (Mus musculus [2]) was 0 and the Weight change (Mus musculus [3]) was 7.9%. For the same molecule, the Partition coefficient [4] was 2.6, the ILS at 20 mg/kg (Mus musculus [5]) was 24% and the Survivors (Mus musculus [6]) was 0. It also gave a Weight change (Mus musculus [7]) of -6.4% and an ILS at 60 mg/kg (Mus musculus [8]) of 80%.
Molecule `C1COCCOCCOCCOCCN1` has a Survivors (Mus musculus [2]) of 0, a Weight change (Mus musculus [3]) of 8.3% and an ILS at 20 mg/kg (Mus musculus [5]) of 2%. For the same molecule, the Survivors (Mus musculus [6]) was 0, the Weight change (Mus musculus [7]) was 7.9% and the ILS at 60 mg/kg (Mus musculus [8]) was 0%.
For `O=P(N1CCOCCOCCOCCOCC1)(N1CC1)N1CC1`, the Survivors (Mus musculus [9]) was 0, the T/C (Mus musculus [10]) was 387% and 287% and the Weight change (Mus musculus [11]) was -6.8%. The Survivors (Mus musculus [12]) was 5, the T/C (Mus musculus [1]) was 329% and 229% and the Survivors (Mus musculus [13]) was 0. It also gave an ILS at 10 mg/kg (Mus musculus [14]) of 66%, a Weight change (Mus musculus [15]) of -1.8% and a Survivors (Mus musculus [2]) of 0. For the same molecule, the ILS at 90 mg/kg (Mus musculus [16]) was 287%, the Weight change (Mus musculus [3]) was -2% and the ILS at 5 mg/kg (Mus musculus [17]) was 41%. The ILS at 125 mg/kg (Mus musculus [18]) was -13%, the T/C (Mus musculus [19]) was 199% and 99% and the Partition coefficient [4] was 1.32. The ILS at 20 mg/kg (Mus musculus [5]) was 99%, the Weight change (Mus musculus [20]) was 6.2% and the Survivors (Mus musculus [21]) was 6. The Weight change (Mus musculus [7]) was -4.4%, the T/C (Mus musculus [22]) was 237% and 137% and the ILS at 60 mg/kg (Mus musculus [8]) was 229%. It also gave a Survivors (Mus musculus [23]) of 0, a Weight change (Mus musculus [24]) of 3.3% and a Weight change (Mus musculus [25]) of -9%. The ILS at 30 mg/kg (Mus musculus [26]) was 122%, the Survivors (Mus musculus [27]) was 3 and the T/C (Mus musculus [28]) was 222% and 122%. For the same molecule, the T/C (Mus musculus [29]) was 166% and 66%, the ILS at 40 mg/kg (Mus musculus [30]) was 137% and the Survivors (Mus musculus [31]) was 1. For the same molecule, the Weight change (Mus musculus [32]) was 0%, the Survivors (Mus musculus [33]) was 0 and the Survivors (Mus musculus [34]) was 0.
For `O=c1[nH]cc(F)c(=O)[nH]1` [FLUOROURACIL], the ILS at 200 mg/kg (Mus musculus [35]) was 79%, the T/C (Mus musculus [36]) was 179% and 79% and the Survivors (Mus musculus [37]) was 0. For the same molecule, the Weight change (Mus musculus [38]) was -4%.
For `O=P(N1CC1)(N1CC1)N1CC1` [TEPA], the Weight change (Mus musculus [39]) was -4%, the T/C (Mus musculus [40]) was 236% and 136% and the ILS at 6 mg/kg (Mus musculus [41]) was 136%. For the same molecule, the Survivors (Mus musculus [42]) was 0 and the Survivors (Mus musculus [43]) was 1.
In the case of `S=P(N1CC1)(N1CC1)N1CC1` [THIOTEPA], the T/C (Mus musculus [40]) is reported as 241% and 141%, the ILS at 6 mg/kg (Mus musculus [41]) is reported as 141% and the Partition coefficient [4] is reported as 2.54. It also gave a Survivors (Mus musculus [34]) of 0.
